# Laboratory results from ChEMBL document CHEMBL1142287, “Anti-Pneumocystis carinii and antiplasmodial activities of primaquine-derived imidazolidin-4-ones” (Bioorg Med Chem Lett, 2008).
# Legend:
# Plasmodium falciparum = assay: Antiplasmodial activity against chloroquine-resistant Plasmodium falciparum W2; assay type: functional, organism-based
# Outline: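 Parasite development assay against P. falciparum W2, run by the authors' earlier method. Values in μM, each the average of at least three determinations.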
# Pneumocystis carinii = assay: Antimicrobial activity against Pneumocystis carinii assessed as ATP levels after 72 hrs by luciferase assay; assay type: functional, organism-based
# Outline: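 P. carinii organism preparations screened before use for microbial contamination, ATP content, karyotype and host cell content. Compounds incubated with organisms for 72 h, then ATP measured as relative light units. Each concentration tested in triplicate wells and averaged, with triplicate runs using separate organism isolation batches. Activity averaged from at least three determinations.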
# [1] = Half life of hydrolysis in buffer at pH 7.4; assay type: ADME
# Outline: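 Hydrolytic stability followed in pH 7.4 buffer at 37 °C; half-life derived from the decay.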
Structure (SMILES),IC50 (Plasmodium falciparum),"IC50 (Pneumocystis carinii; Pneumocystis carinii, 72 h)",half-life [1],IC50 (Pneumocystis carinii)
COc1cc(NC(C)CCCN2C(=O)[C@H](C)NC23CCCCCC3)c2ncccc2c1 (some centres not stated),2.42 µM,1.9 µM,,
COc1cc(NC(C)CCCN2C(=O)C(Cc3ccccc3)NC2c2ccccc2C)c2ncccc2c1 (stereo in doubt; 2m2),,13 µM,,
COc1cc(NC(C)CCCN2C(=O)[C@H](C(C)C)NC23CCCCC3)c2ncccc2c1 (some centres not stated),> 50 µM,26 µM,,
COc1cc(NC(C)CCCN2C(=O)[C@H](C(C)C)NC2(C)C)c2ncccc2c1 (some centres not stated),> 50 µM,40 µM,,
COc1cc(NC(C)CCCN2C(=O)CNC2(C)C)c2ncccc2c1 (configuration not stated),9.08 µM,23 µM,,
COc1cc(NC(C)CCCN2C(=O)[C@H](C)NC23CCC(C)CC3)c2ncccc2c1 (some centres not stated),,23 µM,,
COc1cc(NC(C)CCCN2C(=O)[C@H](C(C)C)NC23CCCCCC3)c2ncccc2c1 (some centres not stated),8.89 µM,6 µM,> 10 days,
COc1cc(NC(C)CCCN)c2ncccc2c1 (configuration not stated) [PRIMAQUINE],,2.5 µM,,
COc1cc(NC(C)CCCN2C(=O)[C@H](C)NC2(C)C)c2ncccc2c1 (some centres not stated),> 50 µM,226 µM,,
COc1cc(NC(C)CCCN2C(=O)[C@H](C(C)C)NC23CCCC3)c2ncccc2c1 (some centres not stated),> 50 µM,23 µM,,
COc1cc(NC(C)CCCN2C(=O)[C@H](Cc3ccccc3)NC23CCCC3)c2ncccc2c1 (some centres not stated),> 50 µM,12 µM,,
COc1cc(NC(C)CCCN2C(=O)[C@H](Cc3ccccc3)NC2(C)C)c2ncccc2c1 (some centres not stated),> 50 µM,32 µM,,
COc1cc(NC(C)CCCN2C(=O)C(Cc3ccccc3)NC2c2ccccc2C)c2ncccc2c1 (stereo in doubt; 2m1),,,,21 µM
COc1cc(NC(C)CCCN2C(=O)[C@H](CC(C)C)NC23CCCCCC3)c2ncccc2c1 (some centres not stated),2.63 µM,4.1 µM,,
COc1cc(NC(C)CCCN2C(=O)CNC23CCCCC3)c2ncccc2c1 (configuration not stated),> 50 µM,43 µM,,
